Source: ChEMBL document CHEMBL4304782, “Antioxidant, Anti-inflammatory, and Neuroprotective Effects of Novel Vinyl Sulfonate Compounds as Nrf2 Activator” (ACS Med Chem Lett, 2019)
The source made the active and inactive calls. The rule behind the calls is not given here.

Experiments:
[1] = test system: SH-SY5Y; assay: Antioxidant activity in human SH-SY5Y cells assessed as increase in NQO1 level at 0.3 to 3 uM incubated for 6 to 24 hrs by Western blot analysis relative to control; format: functional
Summary of the method: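 SH-SY5Y neuroblastoma cells treated for 6 or 24 h, then harvested; NQO1, GCLM, GCLC protein by Western blot with β-actin loading control; at least duplicate cultures, averaged, fold of untreated control ± SEM; paired t test.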

[2] = biological target: T1, Nuclear factor erythroid 2-related factor 2 (Mus musculus) (UniProt Q60795); assay: Activation of Nrf2 in mouse BV-2 cells assessed as increase in nuclear Nrf2 level by Western blot analysis; format: cell-based
T1 sequence (whole entry): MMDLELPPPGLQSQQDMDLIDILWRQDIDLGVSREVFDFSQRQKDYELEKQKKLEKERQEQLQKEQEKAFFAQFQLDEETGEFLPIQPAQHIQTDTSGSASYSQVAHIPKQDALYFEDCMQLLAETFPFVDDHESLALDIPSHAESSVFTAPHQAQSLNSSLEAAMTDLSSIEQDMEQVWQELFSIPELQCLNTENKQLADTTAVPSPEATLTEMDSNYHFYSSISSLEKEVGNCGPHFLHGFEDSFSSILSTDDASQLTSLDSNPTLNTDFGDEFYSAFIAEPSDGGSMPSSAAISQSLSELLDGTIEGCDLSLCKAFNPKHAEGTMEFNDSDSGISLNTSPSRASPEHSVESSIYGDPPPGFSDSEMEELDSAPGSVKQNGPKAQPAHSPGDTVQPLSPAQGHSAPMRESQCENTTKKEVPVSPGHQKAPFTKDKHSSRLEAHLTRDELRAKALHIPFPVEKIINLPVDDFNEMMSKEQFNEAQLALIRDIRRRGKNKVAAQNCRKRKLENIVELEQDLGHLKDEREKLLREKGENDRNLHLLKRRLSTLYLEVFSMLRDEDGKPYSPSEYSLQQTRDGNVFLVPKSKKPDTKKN
Summary of the method: (§1)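 BV-2 microglia treated 0.3–10 μM; Nrf2 measured by Western blot in nuclear extracts and whole-cell lysates; at least duplicate cultures, averaged, expressed as fold of untreated control ± SEM; paired t test.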

[3] = test system: BV-2; assay: Antiinflammatory activity in mouse BV2 cells assessed as reduction in LPS-induced COX2 level at 1 to 10 uM incubated for 6 hrs followed by LPS stimulation for 12 hrs by Western blot analysis; format: functional, cell-based
Summary of the method: (§2)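 BV-2 cells pretreated with compound 6 h, then stimulated with 1 μg/mL LPS for 12 h; protein and mRNA levels quantified relative to LPS-stimulated control; mean ± SD (n = 3); paired t test.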

[4] = test system: Mus musculus; assay: (§3) Anti-parkinson's activity in MPTP-induced C57Bl/6 mouse model of Parkinson's disease assessed as restoration of total time at 20 mg/kg, po administered for 3 consecutive days prior and subsequent to MPTP administration (four injections of MPTP, 2 h intervals, 20 mg/kg, i.p. injection by vertical grid test; format: functional, organism-based
Summary of the method: (§4)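 Mice dosed 20 mg/kg p.o. (or vehicle) for 3 consecutive days before and after MPTP (four i.p. injections, 20 mg/kg, 2 h apart); vertical grid test (turning, descent, total time) and coat-hanger scoring; n = 10–12 per group; mean ± SEM; one-way ANOVA with Tukey's test.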

[5] = biological target: T1, Nuclear factor erythroid 2-related factor 2 (Mus musculus); assay: Activation of Nrf2 in mouse BV-2 cells assessed as increase in total Nrf2 level at 0.3 uM by Western blot analysis relative to control; format: cell-based; summary of the method: as §1
[6] = biological target: T2, Nuclear factor erythroid 2-related factor 2 (Homo sapiens, UniProt Q16236); assay: Activation of ED-tagged Nrf2 in human U2OS cells co-expressing Keap1 assessed as induction of NRF2 translocation to nucleus after 6 hrs by beta-galactosidase based chemiluminescent assay; format: cell-based
T2 sequence (Q16236 whole entry): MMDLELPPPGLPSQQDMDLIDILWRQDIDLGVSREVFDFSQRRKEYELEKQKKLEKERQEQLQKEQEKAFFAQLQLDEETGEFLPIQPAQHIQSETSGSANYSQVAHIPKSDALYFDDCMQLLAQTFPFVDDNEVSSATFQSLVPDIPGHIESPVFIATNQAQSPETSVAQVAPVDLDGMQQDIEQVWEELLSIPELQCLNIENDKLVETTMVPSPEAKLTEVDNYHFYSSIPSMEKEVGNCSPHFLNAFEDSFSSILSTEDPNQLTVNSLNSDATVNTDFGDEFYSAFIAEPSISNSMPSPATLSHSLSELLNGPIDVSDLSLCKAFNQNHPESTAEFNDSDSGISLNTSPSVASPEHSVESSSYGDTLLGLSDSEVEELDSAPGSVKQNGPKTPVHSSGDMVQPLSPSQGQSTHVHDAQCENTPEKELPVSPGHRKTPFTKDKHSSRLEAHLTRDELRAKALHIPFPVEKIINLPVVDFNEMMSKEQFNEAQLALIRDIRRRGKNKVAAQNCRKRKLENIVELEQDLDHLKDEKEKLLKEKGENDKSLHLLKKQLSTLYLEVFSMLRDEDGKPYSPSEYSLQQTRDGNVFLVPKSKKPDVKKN

[7] = test system: Mus musculus; assay: Protection against MPTP-induced DAergic neurotoxicity in C57B/6 mouse model of Parkinson's disease assessed as […] at 20 mg/kg, po observed after 7 days by microscopic analysis; format: functional, organism-based
Summary of the method: (§5)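 MPTP mouse model with 20 mg/kg oral dosing; striatal and substantia nigra sections collected 7 days later and stained for tyrosine hydroxylase; striatal TH density and nigral TH-positive neuron counts; mean ± SEM; one-way ANOVA with Tukey's test.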

[8] = biological target: T1, Nuclear factor erythroid 2-related factor 2 (Mus musculus); assay: Activation of Nrf2 in mouse BV-2 cells assessed as increase in HO-1 level at 0.3 to 10 uM incubated for 12 hrs by Western blot analysis relative to control; format: cell-based
Summary of the method: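 BV-2 cells treated for 12 h; HO-1, GCLM, GCLC protein by Western blot, normalized to β-actin; at least duplicate cultures, fold induction over untreated control ± SEM; paired t test.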

[9] = test system: Mus musculus; assay: Protection against MPTP-induced DAergic neurotoxicity in C57B/6 mouse model of Parkinson's disease assessed as restoration of TH-positive neurons cell density in striatum at 20 mg/kg, po observed after 7 days by microscopic analysis; format: functional, organism-based; summary of the method: as §5
[10] = biological target: T1, Nuclear factor erythroid 2-related factor 2 (Mus musculus); assay: Activation of Nrf2 in mouse BV-2 cells assessed as increase in nuclear Nrf2 level at 10 uM by Western blot analysis relative to control; format: cell-based; summary of the method: as §1
[11] = biological target: T1, Nuclear factor erythroid 2-related factor 2 (Mus musculus); assay: Activation of Nrf2 in mouse BV-2 cells assessed as increase in nuclear Nrf2 level at 0.3 uM by Western blot analysis relative to control; format: cell-based; summary of the method: as §1
[12] = biological target: T1, Nuclear factor erythroid 2-related factor 2 (Mus musculus); assay: Activation of Nrf2 in mouse BV-2 cells assessed as upregulation of GCLC mRNA expression at 1 to 10 uM incubated for 3 hrs by RT-qPCR analysis relative to control; format: cell-based
Summary of the method: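 BV-2 cells exposed to a range of concentrations for 3 h; HO-1, GCLM and GCLC mRNA quantified by RT-qPCR, normalized to β-actin; at least duplicate cultures, fold of untreated control ± SEM; paired t test.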

[13] = biological target: T1, Nuclear factor erythroid 2-related factor 2 (Mus musculus); assay: Activation of Nrf2 in mouse BV-2 cells assessed as increase in total Nrf2 level at 10 uM by Western blot analysis relative to control; format: cell-based; summary of the method: as §1
[14] = Cytotoxicity against mouse BV2 cells assessed as cell viability at 10 uM incubated for 6 hrs by CCK-8 assay relative to control; format: cell-based, BV-2; conditions: read-out: Activity
Summary of the method: (§6)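 BV-2 cells exposed to compound for 6 h, then viability measured; percent survival reported.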

[15] = test system: BV-2; assay: Antiinflammatory activity in mouse BV2 cells assessed as reduction in LPS-induced IL-1beta expression at 3 to 10 uM incubated for 6 hrs followed by LPS stimulation for 12 hrs by RT-qPCR analysis; format: functional, cell-based; summary of the method: as §2
[16] = Cytotoxicity against mouse BV2 cells assessed as cell viability at 1 uM incubated for 6 hrs by CCK-8 assay relative to control; format: cell-based, BV-2; conditions: read-out: Activity; summary of the method: as §6
[17] = test system: Mus musculus; assay: as §3, with “turning” for “total”; format: functional, organism-based; summary of the method: as §4

Activity [2]: Dose-dependent effect | fold change (FC) [5]: 3.3 | EC50 [6]: 76 nM | fold change (FC) [8]: 10.3 | fold change (FC) [10]: 17.6 | fold change (FC) [11]: 4 | fold change (FC) [12]: 2.3 | fold change (FC) [13]: 6.7
Structure (SMILES): COc1ccccc1OS(=O)(=O)/C=C/c1ccccc1Cl
fold change (FC) [1]: 4.7 | Activity [3]: Active | Activity [4]: Active | Activity [7]: Active | Activity [9]: Active | viability at 6 h, 10 µM [14]: 95.9% | Activity [15]: Active | viability at 6 h, 1 µM [16]: 98% | Activity [17]: Active
